These results are taken from ChEMBL document CHEMBL4823264, “Efficient Dimerization Disruption of Leishmania infantum Trypanothione Reductase by Triazole-phenyl-thiazoles” (J Med Chem, 2021).

The target of series [1] is T1, Glutathione reductase, mitochondrial (Homo sapiens) (UniProt P00390).
T1 sequence (whole entry): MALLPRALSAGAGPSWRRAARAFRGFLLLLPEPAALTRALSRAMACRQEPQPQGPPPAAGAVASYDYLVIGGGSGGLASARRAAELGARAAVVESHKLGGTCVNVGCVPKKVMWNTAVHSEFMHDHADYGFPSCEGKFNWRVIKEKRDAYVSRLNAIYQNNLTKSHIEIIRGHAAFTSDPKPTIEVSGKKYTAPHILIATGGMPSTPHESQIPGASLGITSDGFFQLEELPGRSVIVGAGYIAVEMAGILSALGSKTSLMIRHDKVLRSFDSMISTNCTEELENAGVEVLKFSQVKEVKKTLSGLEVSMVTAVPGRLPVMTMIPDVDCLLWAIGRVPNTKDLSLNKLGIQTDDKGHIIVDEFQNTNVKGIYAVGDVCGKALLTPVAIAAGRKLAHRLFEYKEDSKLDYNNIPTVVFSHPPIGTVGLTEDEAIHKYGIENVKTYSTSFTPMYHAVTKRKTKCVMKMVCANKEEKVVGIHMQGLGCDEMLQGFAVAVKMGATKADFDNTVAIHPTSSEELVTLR
Briefly: Inhibition of recombinant human GR oxidoreductase activity by DTNB-reagent based spectrophotometric method. The gist of the method:
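Recombinant hGR (7 nM) assayed at 37 °C in 40 mM HEPES pH 7.5 with 1 mM EDTA, 60 μM NADP+, 150 μM DTNB, 50 μM GSSG, 300 μM NADPH and 1.75% DMSO. TNB formation followed at 412 nm; at least three independent experiments, nonlinear regression.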

Series [2] in a line: Selectivity index, ratio of EC50 for human HepG2 cells to EC50 for axenic amastigote stage of Leishmania infantum MCAN/ES/89/IPZ229/1/89 infected in human HepG2 cells. The format is toxicity, cell-based. The settings on record: read-out: Ratio EC50.
A short description of series [3]: Drug uptake in Leishmania infantum promastigotes at 25 uM after 1 hr by fluorescence microscopy analysis. The format is ADME. The settings on record: in vivo. Summed up:
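Log-phase promastigotes exposed to 25 μM compound for 1 h at 26 °C, fixed in […], mounted on polylysine slides and imaged by fluorescence microscopy for blue compound fluorescence.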

Series [4] can be described thus: Selectivity index, ratio of EC50 for human HepG2 cells to EC50 for promastigote stage of Leishmania infantum MCAN/ES/89/IPZ229/1/89 infected in human HepG2 cells. It counts as toxicity, cell-based. The following applies: read-out: Ratio EC50.
Series [5] has as its target Trypanothione reductase (Leishmania infantum) (UniProt A4HSF7). Briefly: Inhibition of recombinant His-FLAG-tagged Leishmania infantum TryR dimerization expressed in Escherichia coli […] assessed as reduction in TryR dimer at 20 uM using TS2 as substrate after 16 hrs by ELISA relative to control. Summed up:
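HIS-FLAG-tagged LiTryR at 400 nM incubated 16 h at 37 °C in 300 mM NaCl, 50 mM Tris pH 8.0 with 3.12–75 μM compound, then centrifuged. Supernatant captured on anti-FLAG plates and detected with anti-HIS-HRP and OPD at 490 nm.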
In general terms: ELISA stands for enzyme-linked immunosorbent assay.

Another series relates to THP-1. Briefly: Cytotoxicity against human THP-1 cells at 75 uM by LDH assay. The format is cell-based. The settings on record: thp-1, 75 µM. The gist of the method: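 PMA-differentiated (100 ng/mL, 24 h) THP-1 macrophages infected with GFP-expressing amastigotes were exposed to compound, and viability was measured by LDH activity. The maximum concentration assayed was 75 μM. Three independent experiments.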

The source made the active and inactive calls. The rule behind the calls is not given here. Where only a bound is given, the exact number is not on record here.

Sequence of Trypanothione reductase (Leishmania infantum) (A4HSF7 as listed by the source): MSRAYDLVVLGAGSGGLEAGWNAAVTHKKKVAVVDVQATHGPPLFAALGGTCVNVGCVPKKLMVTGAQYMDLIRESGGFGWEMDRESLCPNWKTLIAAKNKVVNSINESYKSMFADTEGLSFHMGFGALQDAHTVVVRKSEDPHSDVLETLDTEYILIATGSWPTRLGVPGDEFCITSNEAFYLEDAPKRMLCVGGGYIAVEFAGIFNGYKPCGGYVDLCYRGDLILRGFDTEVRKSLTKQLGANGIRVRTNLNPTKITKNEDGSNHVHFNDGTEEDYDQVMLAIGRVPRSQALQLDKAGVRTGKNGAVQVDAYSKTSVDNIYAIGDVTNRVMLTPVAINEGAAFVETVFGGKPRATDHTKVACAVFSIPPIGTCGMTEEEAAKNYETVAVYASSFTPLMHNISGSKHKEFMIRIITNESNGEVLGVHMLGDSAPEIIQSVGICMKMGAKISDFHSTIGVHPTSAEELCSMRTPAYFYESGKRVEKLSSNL

Usually inhibition stands for how much of the control response was suppressed. With `NCCCCc1cn(-c2ccc(-c3nc(CCc4ccc5ccccc5c4)cs3)c(OCCN3CCNC3=O)c2)nn1`, the inhibition result in series [1] was “inactive”. Regarding `COc1cc(-n2cc(CCCCN)nn2)ccc1-c1nc(CCc2ccc(-c3ccccc3)cc2)cs1`, the selectivity ratio in series [2] came out at 1.9. Regarding `NCCCCc1cn(-c2ccc(-c3nc(-c4ccc(-c5ccccc5)cc4)c(-c4ccccc4)s3)c(OCCN3CCNC3=O)c2)nn1`, in series [2], the selectivity ratio is 1.8.

In the case of `NCCCCc1cn(-c2ccc(-c3nc(CCc4ccccc4)cs3)c(OCCN3CCNC3=O)c2)nn1.O=C(O)C(F)(F)F`, the Drug uptake entry in series [3] is given as “Active”. The inhibition result in series [1] was “inactive”. As for `NCCCCc1cn(-c2ccc(-c3nc(-c4ccccc4)cs3)c(OCCN3CCNC3=O)c2)nn1`, in series [1], the inhibition result is “inactive”. For the compound `NCCCCc1cn(-c2ccc(-c3nc(CCc4ccc(-c5ccccc5)cc4)c(-c4ccccc4)s3)c(OCCN3CCNC3=O)c2)nn1`, the selectivity ratio in series [2] was found to be 1.3. In the case of `NCCCCc1cn(-c2ccc(-c3nc(-c4ccccc4)c(-c4ccccc4)s3)c(OCCN3CCNC3=O)c2)nn1`, in series [1], the inhibition result was “inactive”. In the case of `NCCCCc1cn(-c2ccc(-c3nc(CCc4ccc(Oc5ccccc5)cc4)c(-c4ccccc4)s3)c(OCCN3CCNC3=O)c2)nn1`, in series [2], the selectivity ratio is below 1.

For `NCCCCc1cn(-c2ccc(-c3nc(-c4ccc(Oc5ccccc5)cc4)c(-c4ccccc4)s3)c(OCCN3CCNC3=O)c2)nn1`, in series [2], the selectivity ratio is at least 3.3. In the case of `NCCNCc1nccn1-c1ccc(-c2nc(CCc3ccc4ccccc4c3)cs2)c(OCCN2CCNC2=O)c1`, the selectivity ratio in series [4] and in series [2] was 2.1 in each case. In series [5], the inhibition turned out to be 26%. Consider `NCCCCc1cn(-c2ccc(-c3nc(CCc4ccc(-c5ccccc5)cc4)cs3)c(OCCN3CCNC3=O)c2)nn1.O=C(O)C(F)(F)F`, for which, in series [1], the inhibition result was “inactive”. For the same compound, the Activity with THP-1 was 100%.

For `NCCCc1cn(-c2ccc(-c3nc(CCc4ccc(-c5ccccc5)cc4)cs3)c(OCCN3CCNC3=O)c2)nn1.O=C(O)C(F)(F)F`, the Activity in the series with THP-1 is 100%. With `COc1cc(-n2cc(CCCCN)nn2)ccc1-c1nc(CCc2ccccc2)cs1`, the selectivity ratio in series [4] was 1.8. As for `NCCNCc1nccn1-c1ccc(-c2nc(CCc3ccc(-c4ccccc4)cc3)cs2)c(OCCN2CCNC2=O)c1`, in series [5], the inhibition is 32%.
